This note sets out measurements from ChEMBL document CHEMBL3124854, “Synthesis and evaluation of antiproliferative activity of a novel series of hydroxychavicol analogs” (Eur J Med Chem, 2014).

Assay [1] deals with HeLa. The experiment in a line: Cytotoxicity against human HeLa cells assessed as growth inhibition after 48 hrs by MTT assay. Format: functional, cell-based. The method in brief:
(§1)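 MTT proliferation assay: 2 × 10³ cells per well seeded, 24 h incubation, then treated with analogs dissolved in DMSO and diluted in medium at […] for 48 h. Medium then replaced with fresh medium carrying MTT (5 mg/mL stock in PBS). IC50 taken as concentration inhibiting proliferation of 50% cells; SD between batches.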
In general terms: Formazan colour is commonly taken as a measure of viable cells.

The subject of assay [2] is PC-3. The experiment in a line: Cytotoxicity against human PC3 cells assessed as growth inhibition after 48 hrs by MTT assay. As to conditions: PC-3, 48 h. It counts as functional, cell-based. A digest of the protocol: as §1

By IC50 is commonly meant the concentration at which inhibition is half-maximal.

With `CC(=O)OCCCc1ccc(O)c(O)c1`, the IC50 in assay [1] came to 22 µM; in assay [2] it was 83 µM.
For the molecule `C=CC(O)c1ccc(OCc2ccccc2)c(O)c1` (stereo not given), in assay [1], the half-inhibitory concentration (IC50) was found to be 76 µM.
Regarding `CCC(OC(C)=O)c1ccc(OC(C)=O)c(OC(C)=O)c1` (stereo not given), the figures for the IC50 in assay [1] and in assay [2] were 53 µM and 42 µM, respectively.
The matching figures for `CCC(OC(C)=O)c1ccc(O)c(OC(C)=O)c1` (stereo not given): 40 µM and 48 µM.
The corresponding values for `CC(=O)OC/C=C/c1ccc(OCc2ccccc2)c(OC(C)=O)c1` are 42 µM and 38 µM.
With `COc1cc(CC(COC(C)=O)OC(C)=O)ccc1O` (stereo not given), in assay [1], the IC50 worked out at 60 µM.
On the same count and under the same terms, to `C=CCOc1ccc(CC(COC(C)=O)OC(C)=O)cc1OC` (stereo not given) belongs 96 µM.
Consider `CC(=O)OC/C=C/c1ccc(OCc2ccccc2)c(O)c1`, for which the IC50 in assay [1] stood at 13 µM; in assay [2], 3.5 µM.
Consider `C=CCc1ccc(O)c(O)c1` [HYDROXYCHAVICOL], for which the IC50 in assay [1] is 83 µM; in assay [2] it was 55 µM.
